# Measured values reported in article PMC4504105 (Journal of Cancer, 2015).
# How the values were obtained:
# [1] = system: 26S proteasomes from PC-3M cells, trypsin-like (T-L) activity; test: 26S proteasome activity assay, T-L; format: biochemical; details: 1h; for IC50: read-out: IC50 for T-L, 26S proteasomes, 37°C
# [2] = system: 26S proteasomes from PC-3M cells, chymotrypsin-like (CT-L) activity; test: 26S proteasome activity assay, CT-L; format: biochemical; details: 1h; for IC50: read-out: IC50 for CT-L, 26S proteasomes, 37°C
# PC-3M cell xenograft = test: PC-3M xenograft tumor model; format: in vivo, Balb/c male nude mice; details: intraperitoneal, twice weekly, day 37
# How it was run: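 Male Balb/c nude mice, 4-5 weeks, SPF. 3×10^6 PC-3M cells in PBS injected s.c. into the right flank. At about 0.2 cm3, randomised to 5 groups of 7: saline, reference inhibitor 1.25 mg/kg, test compound 1.25, 2.25 or 3.25 mg/kg. Dosed i.p. twice weekly, 11 times over 36 days. Volume = a×b²/2, measured before each dose; final measurement on day 37.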
# [3] = system: cell cycle proteins in PC-3M cell xenograft tumors; test: Western blot analysis, xenograft tumor tissue; format: in vivo, Balb/c male nude mice; details: p<0.05
# How it was run: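 Western blot on PC-3M xenograft tumours from mice dosed i.p. twice weekly. Tissue ground and lysed, whole protein on 10% SDS-PAGE, blotted to nitrocellulose, blocked with 5% milk. Primary antibodies against cyclin B1, p21, p27, wee 1 and others overnight at 4°C, then anti-mouse/anti-rabbit secondaries. ECL imaging; Student's t-test against control.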
# Viscera = format: in vivo, Balb/c male nude mice; details: all three doses (1.25, 2.25, 3.25 mg/kg), P>0.05
# How it was run: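 Organ index from the PC-3M xenograft mice (male Balb/c nude; saline, reference inhibitor or test compound at 1.25, 2.25, 3.25 mg/kg i.p. twice weekly, 11 doses over 36 days). On day 37, body weight recorded, then mice killed; heart, liver, lung, brain, kidney and spleen excised and weighed. Group means ± SD compared with control by Student's t-test.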
# [4] = system: ubiquitinated and cell cycle proteins in PC-3M cells; test: Western blot analysis, PC-3M cells; format: cell-based
# How it was run: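 PC-3M cells exposed 48 h to a series of test compound concentrations (12.5-100 nM for cell-cycle proteins), then lysed. 10% SDS-PAGE, nitrocellulose, 5% milk block. Primary antibodies (ubiquitin, wee 1, cyclin B1, p27, p21, GAPDH) overnight at 4°C; anti-mouse/anti-rabbit secondaries; ECL detection. Three independent experiments; Student's t-test against control.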
# PC-3M cells [5] = test: Cancer cell proliferation; format: cell-based
# How it was run: (§1)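 PC-3M, […] or Bcap37 cells kept in RPMI 1640 with 10% FBS and 1% penicillin/streptomycin, 37°C, 5% CO2. In 96-well plates, treated 48 h with graded concentrations of test compound or of a reference proteasome inhibitor in parallel. Survival by sulforhodamine B staining. IC50 given as mean ± SD, three independent experiments.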
# HL-60 cells = test: Cancer cell proliferation; format: cell-based; details: read-out: IC50, proliferation, 48 h
# How it was run: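 HL-60 in RPMI 1640 with 10% FBS and penicillin/streptomycin at 37°C, 5% CO2. Seeded in 96-well format and exposed 48 h to a range of test compound concentrations, with a reference proteasome inhibitor run alongside. Survival by MTT. IC50 reported as mean ± SD over three independent experiments.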
# [6] = system: proteasome β catalytic sites in PC-3M cells; test: Proteasome activity profiling in intact cells; format: cell-based; details: 12.5-400 nM, 3 h
# How it was run: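 PC-3M cells treated 3 h with test compound (12.5-400 nM), washed and harvested; proteasomes extracted as for the activity assay. Lysates labelled with Me4BodipyFL-Ahx3Leu3VS (5 μM) for 1 h at 37°C, boiled in sample buffer. 20 μg protein per lane on 12.5% SDS-PAGE, in-gel fluorescence scan. Band integrated optical density quantified; three independent experiments.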
# [7] = target: T1, 26S proteasomes from PC-3M cells, post-glutamyl peptide hydrolase (PGPH) activity (Homo sapiens, UniProt P28072); test: 26S proteasome activity assay, PGPH; format: biochemical; details: 1h
# T1 sequence (P28072 35-239): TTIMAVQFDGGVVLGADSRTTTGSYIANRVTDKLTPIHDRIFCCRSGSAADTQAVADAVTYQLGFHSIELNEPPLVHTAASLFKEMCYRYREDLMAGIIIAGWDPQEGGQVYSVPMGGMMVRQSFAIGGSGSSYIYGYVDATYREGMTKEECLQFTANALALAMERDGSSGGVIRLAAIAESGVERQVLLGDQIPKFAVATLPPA
# PC-3M cells [8] = test: Cell cycle assay; format: cell-based; details: 48 h
# Bcap37 cells = test: Cancer cell proliferation; format: cell-based; details: read-out: IC50, proliferation, 48 h
# How it was run: as §1
# Bel-7740 cells = test: Cancer cell proliferation; format: cell-based; details: read-out: IC50, proliferation, 48 h
# How it was run: as §1
smiles,measurement,setting,value
"CC(C)C[C@H](NC(=O)[C@H](Cc1ccccc1)NC(=O)c1cnccn1)B(O)O [PS341, reference compound]",IC50,[1],5350 ± 57 nM
same,IC50,[2],71 ± 1 nM
same,Tumor growth inhibition (final tumor volume),PC-3M cell xenograft; 1.25 mg/kg,49.6%
"CC(C)C[C@H](NC(=O)[C@H](Cc1ccc2ccccc2c1)NC(=O)[C@H](CC(C)C)NC(=O)c1cnccn1)B(O)O [YSY01A, N-(2-Pyrazinecarbonyl)-L-leucine-L-(2-naphthyl)-alanine-L-leucine boronic acid]","Protein (cyclinB1, p21, p27, P-cdc2 (tyr15), wee 1) expression from tumor tissue",[3],enhanced
same,IC50,[1],1240 ± 77 nM
same,T-L activity inhibited,[1]; various YSY01A concentrations,12-43%
same,"Impact on viscera index (body, heart, liver, brain, kidney, spleen and lung)",Viscera,slightly impacted
same,"Protein (cyclinB1, p21, p27, P-cdc2 (tyr15), wee 1) expression","[4]; 12.5-100 nM, 48 h, p<0.05 versus control",increased
same,Concentration causing ubiquitinated protein accumulation,[4]; 48h,25 nM
same,IC50,[2],123 ± 18 nM
same,CT-L activity inhibited,[2]; various YSY01A concentrations,34-86%
same,Inhibition efficacy relative to PS341,PC-3M cells [5]; 48h,three times highter
same,IC50,"PC-3M cells [5]; read-out: IC50, proliferation, 48 h",150 ± 9 nM
same,IC50,HL-60 cells,170 ± 9.9 nM
same,Tumor growth inhibition (final tumor volume),PC-3M cell xenograft; 1.25 mg/kg,45.7%
same,Tumor growth inhibition (final tumor volume),PC-3M cell xenograft; 2.25 mg/kg,52.8%
same,Tumor growth inhibition (final tumor volume),PC-3M cell xenograft; 3.25 mg/kg,60.1%
same,"β5i, β2, β2i, β1 and β1i/β5 fluorgenic bands",[6],decreased
same,IC50,"[7]; read-out: IC50 for PGPH, 26S proteasomes, 37°C",714 ± 44 nM
same,PGPH activity inhibited,[7]; various YSY01A concentrations,12-48%
same,Increase of cells in the G2/M phase,PC-3M cells [8]; 50 nM,14%
same,Increase of cells in the G2/M phase,PC-3M cells [8]; 100 nM,44%
same,IC50,Bcap37 cells,879 ± 18.2 nM
same,IC50,Bel-7740 cells,286 ± 13.2 nM
